Laboratory results from ChEMBL document CHEMBL3351334, “Protective effects of resveratrol on hepatotoxicity induced by isoniazid and rifampicin via SIRT1 modulation” (2014).
The source made the active and inactive calls. The calls are words filed in the database; no cut-off is given here.

Tests used:
[1] = tested on: Mus musculus; assay: (§1) Hepatoprotective activity against isoniazid-rifampicin induced liver injury in BALB/c mouse assessed as reduction AST level at 100 mg/kg, po bid for 3 days starting 30 mins prior isoniazid-rifampicin administration measured 24 hrs post-last dose of isoniazid-rifampicin relative to control; assay type: functional; design: scale not given: the % may be the effect or the level left
Method in brief: (§2)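 Serum AST and ALT measured with commercial kits in blood drawn 24 h after the last of three daily oral isoniazid (50 mg/kg) + rifampicin (100 mg/kg) doses. 6 male BALB/c mice per group, mean ± SEM, one-way ANOVA with Newman–Keuls test.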

[2] = tested on: Mus musculus; assay: Hepatoprotective activity against isoniazid-rifampicin induced liver injury in BALB/c mouse assessed as reduction ALT level at 100 mg/kg, po bid for 3 days starting 30 mins prior isoniazid-rifampicin administration measured 24 hrs post-last dose of isoniazid-rifampicin relative to control; assay type: functional; design: scale not given: the % may be the effect or the level left; method in brief: as §2
[3] = tested on: Mus musculus; assay: (§3) Hepatoprotective activity against isoniazid-rifampicin induced liver injury in BALB/c mouse assessed as reversal of GSH depletion at 100 mg/kg, po bid for 3 days starting 30 mins prior isoniazid-rifampicin administration measured 24 hrs post-last dose of isoniazid-rifampicin relative to control; assay type: functional
Method in brief: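 Reduced glutathione assayed with DTNB. Liver homogenized 1:9 w/v in 0.9% saline, spun 3500g 20 min 4 °C. Supernatant deproteinized with 4% sulfosalicylic acid, spun again, then mixed with 0.1 M phosphate buffer and 0.01 M DTNB. Absorbance at 412 nm. 6 mice/group, mean ± SEM.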

[4] = tested on: Mus musculus; assay: as §3, with “increase in catalase activity” for “reversal of GSH”; assay type: functional
Method in brief: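 Liver homogenized 1:9 w/v in 0.9% saline and spun 3500g, 10 min, 4 °C. Supernatant in 50 mM PBS pH 7.0 with 20 mM H2O2 substrate. H2O2 decomposition followed continuously at 240 nm (Aebi method), expressed as mmol H2O2/min/mg protein. n = 6 mice, mean ± SEM.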

[5] = tested on: Mus musculus; assay: as §1, with “in hepatic myeloperoxidase activity” for “AST level”; assay type: functional; design: scale not given: the % may be the effect or the level left
Method in brief: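 Neutrophil recruitment estimated from hepatic myeloperoxidase activity (modified Paszcuk method), expressed as OD/mg tissue. Livers collected 24 h after the last oral isoniazid 50 mg/kg + rifampicin 100 mg/kg dose of a 3-day course. 6 male BALB/c mice/group, mean ± SEM.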

[6] = tested on: Mus musculus; assay: Hepatoprotective activity against isoniazid-rifampicin induced liver injury in BALB/c mouse assessed as reduction in hepatic lesion at 100 mg/kg, po bid for 3 days starting 30 mins prior isoniazid-rifampicin administration measured 24 hrs post-last dose of isoniazid-rifampicin relative to control; assay type: functional, organism-based; design: dose 100 mg/kg
Method in brief: (§4)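 Liver fixed in 10% formaldehyde and paraffin-embedded. 4 μm sections stained with hematoxylin and eosin, examined by light microscopy by a veterinary pathologist blinded to groups. Tissue taken 24 h after the last of 3 daily oral isoniazid (50 mg/kg) + rifampicin (100 mg/kg) doses.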

[7] = tested on: Mus musculus; assay: as §1, with “in fatty accumulation” for “AST level”; assay type: functional, organism-based; design: dose 100 mg/kg; method in brief: as §4
[8] = tested on: Mus musculus; assay: as §1, with “prevention of liver statosis development” for “reduction AST level”; assay type: functional, organism-based; design: dose 100 mg/kg; method in brief: as §4
[9] = tested on: Mus musculus; assay: Hepatoprotective activity against isoniazid-rifampicin induced liver injury in BALB/c mouse assessed as reduction in IL6 level at 100 mg/kg, po bid for 3 days starting 30 mins prior isoniazid-rifampicin administration measured 24 hrs post-last dose of isoniazid-rifampicin relative to control; assay type: functional, organism-based; design: dose 100 mg/kg
[10] = tested on: Mus musculus; assay: Hepatoprotective activity against isoniazid-rifampicin induced liver injury in BALB/c mouse assessed as reduction in MCP-1 level at 100 mg/kg, po bid for 3 days starting 30 mins prior isoniazid-rifampicin administration measured 24 hrs post-last dose of isoniazid-rifampicin relative to control; assay type: functional, organism-based; design: dose 100 mg/kg
[11] = tested on: Mus musculus; assay: as §1, with “restoration of SIRT1 mRNA” for “reduction AST”; assay type: functional, organism-based; design: dose 100 mg/kg
Method in brief: (§5)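 Livers taken 24 h after the last of three daily oral isoniazid 50 mg/kg + rifampicin 100 mg/kg doses (in 1% DMSO/saline). Hepatic mRNA measured by qPCR with mouse GAPDH probe as endogenous control, reactions in duplicate, relative expression by the 2ΔΔC method. n = 6 male BALB/c mice/group, mean ± SEM.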

[12] = tested on: Mus musculus; assay: (§6) Hepatoprotective activity against isoniazid-rifampicin induced liver injury in BALB/c mouse assessed as change in SIRT2 mRNA level at 100 mg/kg, po bid for 3 days starting 30 mins prior isoniazid-rifampicin administration measured 24 hrs post-last dose of isoniazid-rifampicin relative to control; assay type: functional, organism-based; design: dose 100 mg/kg; method in brief: as §5
[13] = tested on: Mus musculus; assay: Hepatoprotective activity against isoniazid-rifampicin induced liver injury in BALB/c mouse assessed as change in SIRT3 mRNA level at 100 mg/kg, po bid for 3 days starting 30 mins prior isoniazid-rifampicin administration measured 24 hrs post-last dose of isoniazid-rifampicin relative to control; assay type: functional, organism-based; design: dose 100 mg/kg; method in brief: as §5
[14] = tested on: Mus musculus; assay: Hepatoprotective activity against isoniazid-rifampicin induced liver injury in BALB/c mouse assessed as change in SIRT4 mRNA level at 100 mg/kg, po bid for 3 days starting 30 mins prior isoniazid-rifampicin administration measured 24 hrs post-last dose of isoniazid-rifampicin relative to control; assay type: functional, organism-based; design: dose 100 mg/kg; method in brief: as §5
[15] = tested on: Mus musculus; assay: Hepatoprotective activity against isoniazid-rifampicin induced liver injury in BALB/c mouse assessed as change in SIRT5 mRNA level at 100 mg/kg, po bid for 3 days starting 30 mins prior isoniazid-rifampicin administration measured 24 hrs post-last dose of isoniazid-rifampicin relative to control; assay type: functional, organism-based; design: dose 100 mg/kg; method in brief: as §5
[16] = tested on: Mus musculus; assay: Hepatoprotective activity against isoniazid-rifampicin induced liver injury in BALB/c mouse assessed as change in SIRT6 mRNA level at 100 mg/kg, po bid for 3 days starting 30 mins prior isoniazid-rifampicin administration measured 24 hrs post-last dose of isoniazid-rifampicin relative to control; assay type: functional, organism-based; design: dose 100 mg/kg; method in brief: as §5
[17] = tested on: Mus musculus; assay: Hepatoprotective activity against isoniazid-rifampicin induced liver injury in BALB/c mouse assessed as change in SIRT7 mRNA level at 100 mg/kg, po bid for 3 days starting 30 mins prior isoniazid-rifampicin administration measured 24 hrs post-last dose of isoniazid-rifampicin relative to control; assay type: functional, organism-based; design: dose 100 mg/kg; method in brief: as §5
[18] = tested on: Mus musculus; assay: as §1, with “in PPAR-gamma mRNA” for “AST”; assay type: functional, organism-based; design: dose 100 mg/kg; method in brief: as §5
[19] = tested on: Mus musculus; assay: as §1, with “in PGC-1alpha mRNA” for “AST”; assay type: functional, organism-based; design: dose 100 mg/kg; method in brief: as §5
[20] = tested on: Mus musculus; assay: as §6, with “effect on nicotinamide phosphoribosyltransferase” for “change in SIRT2”; assay type: functional, organism-based; design: dose 100 mg/kg; method in brief: as §5
[21] = tested on: Mus musculus; assay: Hepatoprotective activity against isoniazid-rifampicin induced liver injury in BALB/c mouse assessed as effect on NAD+ concentration at 100 mg/kg, po bid for 3 days starting 30 mins prior isoniazid-rifampicin administration measured 24 hrs post-last dose of isoniazid-rifampicin relative to control; assay type: functional, organism-based; design: dose 100 mg/kg
Method in brief: (§7)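 Liver NAD+ and NADH quantified with a commercial colorimetric kit per manufacturer's instructions, reduced product read at 565 nm. Tissue collected 24 h after the final oral isoniazid (50 mg/kg) + rifampicin (100 mg/kg) dose of a 3-day course. 6 male BALB/c mice per group.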

[22] = tested on: Mus musculus; assay: Hepatoprotective activity against isoniazid-rifampicin induced liver injury in BALB/c mouse assessed as effect on NADH concentration at 100 mg/kg, po bid for 3 days starting 30 mins prior isoniazid-rifampicin administration measured 24 hrs post-last dose of isoniazid-rifampicin relative to control; assay type: functional, organism-based; design: dose 100 mg/kg; method in brief: as §7
[23] = tested on: Mus musculus; assay: Hepatoprotective activity against isoniazid-rifampicin induced liver injury in BALB/c mouse assessed as reduction in TNFalpha level at 100 mg/kg, po bid for 3 days starting 30 mins prior isoniazid-rifampicin administration measured 24 hrs post-last dose of isoniazid-rifampicin relative to control; assay type: functional, organism-based; design: dose 100 mg/kg
Method in brief: (§8)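 Cytokines measured in homogenized liver tissue by flow cytometry (488 nm laser, high-throughput sampler). Tissue from male BALB/c mice 24 h after final oral isoniazid 50 mg/kg + rifampicin 100 mg/kg. n = 6/group, mean ± SEM, one-way ANOVA/Newman–Keuls.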

[24] = tested on: Mus musculus; assay: Hepatoprotective activity against isoniazid-rifampicin induced liver injury in BALB/c mouse assessed as reduction in IL-12p70 level at 100 mg/kg, po bid for 3 days starting 30 mins prior isoniazid-rifampicin administration measured 24 hrs post-last dose of isoniazid-rifampicin relative to control; assay type: functional, organism-based; design: dose 100 mg/kg; method in brief: as §8
[25] = tested on: Mus musculus; assay: Hepatoprotective activity against isoniazid-rifampicin induced liver injury in BALB/c mouse assessed as reduction in IL-10 level at 100 mg/kg, po bid for 3 days starting 30 mins prior isoniazid-rifampicin administration measured 24 hrs post-last dose of isoniazid-rifampicin relative to control; assay type: functional, organism-based; design: dose 100 mg/kg; method in brief: as §8

Oc1ccc(/C=C/c2cc(O)cc(O)c2)cc1 [RESVERATROL]
Activity [1]: 36% | Activity [2]: 58% | Activity [3]: 89% | Activity [4]: 34% | Activity [5]: 19% | Activity [6]: Active | Activity [7]: Active | Activity [8]: Active | Activity [9]: inactive | Activity [10]: inactive | Activity [11]: Active | Activity [12]: inactive | Activity [13]: inactive | Activity [14]: inactive | Activity [15]: inactive | Activity [16]: inactive | Activity [17]: inactive | Activity [18]: Active | Activity [19]: Active | Activity [20]: inactive | Activity [21]: inactive | Activity [22]: inactive | Activity [23]: Active | Activity [24]: Active | Activity [25]: Active
